Laboratory results: publication PMC8056934 (Journal of Applied Glycoscience, 2017)
Entries after “also recorded” stand apart in the source; their conditions may differ. One block for each compound: values may come before it.

How the values were obtained:
pyranose oxidase (P2O) = pyranose oxidase (P2O) (Trametes versicolor, UniProt P79076); assay: Measurement of P2O activity; format: biochemical, Coriolus sp.; conditions: for Km: P2O, LG: linear S–V relationship between 4 and 40 mM
[1] = 30 °C and pH 7.0; cited from earlier work
[2] = Stability of 3ketoLG in buffer; format: physicochemical; conditions: for k: 10 mM 3ketoLG; for Ea: linear regression of the Arrhenius equation
How it was run: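 Ketosugar is incubated at 30–70 °C in 50 mM sodium phosphate or 50 mM sodium acetate (pH 4.0, 5.0) buffers. At each time point, aliquots are diluted 1:20 into 1 mM acetic acid and quantified by HPLC. k comes from a single-exponential fit of the time course, and t1/2 = ln2/k. Ea at each pH comes from linear Arrhenius regression.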

[3] = Solubility in aqueous solution; format: physicochemical; conditions: aqueous solution / reaction mixture
[4] = Stability of 3ketoLG in acid; format: physicochemical; conditions: 100 °C, 1 h
How it was run: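 Test ketosugar at 10 mM is dissolved in HCl (1, 10 or 100 mM) and held at 100 °C for 1 h. After cooling, samples are diluted 1:20 in water. Remaining ketosugar is quantified by HPLC (50 µL injection) on a KS-801 column with water eluent and charged-aerosol detection.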

[5] = Heat treatment of 3ketoLG and 3ketoMeβGlc in sodium phosphate buffer, HPLC; format: physicochemical; conditions: sodium phosphate buffer 50 mM, pH 8.0, 60 min at 60 °C
How it was run: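 Samples are analysed by HPLC on a Shodex SUGAR KS-801 column (8.0 × 300 mm). Water is the eluent at 1 mL/min and 60 °C, with corona charged-aerosol detection. Chromatograms taken before and after heat treatment are compared.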

[6] = substrate 10 mM, 30 °C, MOPS-Na buffer 25 mM, pH 7.5

SMILES: O=C[C@H](O)[C@@H](O)[C@H](O[C@@H]1O[C@H](CO)[C@@H](O)[C@H](O)[C@H]1O)[C@H](O)CO [cellobiose]
Oxidation by P2O (pyranose oxidase (P2O)): did not oxidize

SMILES: O=C1CO[C@H](CO)[C@@H](O[C@@H]2O[C@H](CO)[C@@H](O)[C@H](O)[C@H]2O)[C@@H]1O [1,5-anhydro-4-O-β-D-glucopyranosyl-D-fructose]
half-life [1]: 17 h

Second part, led by results:

Oxidation by P2O (pyranose oxidase (P2O)): did not oxidize
SMILES: COC1OC(CO)C(O)C(O)C1O [methyl-α-D-glucopyrnaoside]

Km (pyranose oxidase (P2O)): > 40000 µM
Specific activity of P2O (pyranose oxidase (P2O); [6]): 0.018 U/mg-solid
SMILES: O[C@@H]1[C@@H](O)[C@@H]2OC[C@@H](O2)[C@H]1O [LG, 1,6-anhydro-β-D-glucopyranose]

k ([2]; pH 4.0, 70 °C, sodium acetate buffer 50 mM): 0.062 ± 0.002 h⁻¹
k ([2]; pH 5.0, 70 °C, sodium acetate buffer 50 mM): 0.20 ± 0.01 h⁻¹
k ([2]; pH 6.0, 40 °C, sodium phosphate buffer 50 mM): 0.028 ± 0.003 h⁻¹
k ([2]; pH 6.0, 50 °C, sodium phosphate buffer 50 mM): 0.085 ± 0.005 h⁻¹
k ([2]; pH 6.0, 60 °C, sodium phosphate buffer 50 mM): 0.32 ± 0.04 h⁻¹
k ([2]; pH 6.0, 70 °C, sodium phosphate buffer 50 mM): 1.0 ± 0.1 h⁻¹
Ea ([2]; pH 6.0): 26.1 kcal/mol
k ([2]; pH 7.0, 30 °C, sodium phosphate buffer 50 mM): 0.043 ± 0.003 h⁻¹
k ([2]; pH 7.0, 40 °C, sodium phosphate buffer 50 mM): 0.13 ± 0.01 h⁻¹
k ([2]; pH 7.0, 50 °C, sodium phosphate buffer 50 mM): 0.33 ± 0.02 h⁻¹
k ([2]; pH 7.0, 60 °C, sodium phosphate buffer 50 mM): 1.7 ± 0.1 h⁻¹
k ([2]; pH 7.0, 70 °C, sodium phosphate buffer 50 mM): 4.4 ± 0.1 h⁻¹
Ea ([2]; pH 7.0): 24.4 kcal/mol
k ([2]; pH 8.0, 30 °C, sodium phosphate buffer 50 mM): 0.083 ± 0.005 h⁻¹
k ([2]; pH 8.0, 40 °C, sodium phosphate buffer 50 mM): 0.21 ± 0.02 h⁻¹
k ([2]; pH 8.0, 50 °C, sodium phosphate buffer 50 mM): 0.57 ± 0.03 h⁻¹
k ([2]; pH 8.0, 60 °C, sodium phosphate buffer 50 mM): 3.0 ± 0.1 h⁻¹
k ([2]; pH 8.0, 70 °C, sodium phosphate buffer 50 mM): 9.1 ± 0.4 h⁻¹
Ea ([2]; pH 8.0): 24.9 kcal/mol
Decrease of 3ketoLG ([4]; 1 mM HCl): No significant decrease
3ketoLG remained ([4]; 100 mM HCl): > 90%
Change on heat treatment (HPLC) [5]: significantly decreased
SMILES: O=C1[C@@H](O)[C@@H]2OC[C@@H](O2)[C@H]1O [3ketoLG, 1,6-anhydro-β-D-ribo-hexopyranos-3-ulose]
Solubility [3]: poor solubility; also recorded: low solubility

Km (pyranose oxidase (P2O)): 1000 µM
Specific activity of P2O (pyranose oxidase (P2O); [6]): 5.1 U/mg-solid
Specific activity of P2O relative to D-glucose (pyranose oxidase (P2O); substrate 10 mM, 30 °C, MOPS-Na buffer 25 mM, pH 7.5, D-glucose = 100 %): 100%
SMILES: OC[C@H]1OC(O)[C@H](O)[C@@H](O)[C@@H]1O (stereo partly drawn) [D-glucose]
